Compounds with a hit are over-represented: about 2.8% of the library has one in this group of screens.
PAFAH1B2 inh: PAFAH1B2 (human) inhibition. actives 1.2% (n = 340,000). recombinant PAFAH1B2, FP-rhodamine activity probe, fluorescence polarization. inhibition, % at 3.39 µM;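 active = inhibition above the mean of all tested compounds plus 3 SD, cut at about 24% in these data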;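 also: 0% = enzyme with DMSO and 100% = wells lacking PAFAH1B2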
Target sequence (P68402 whole entry, looked up): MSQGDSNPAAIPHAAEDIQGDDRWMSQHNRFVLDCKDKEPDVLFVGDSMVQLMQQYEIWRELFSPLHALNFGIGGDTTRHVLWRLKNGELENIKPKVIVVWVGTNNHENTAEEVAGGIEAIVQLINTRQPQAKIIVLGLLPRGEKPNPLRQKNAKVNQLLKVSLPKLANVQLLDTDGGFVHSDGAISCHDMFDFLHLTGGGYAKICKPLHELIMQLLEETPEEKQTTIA
ABHD4 inh: inhibits mouse alpha/beta hydrolase domain 4 | purified mABHD4, FP-Rh probe fluorescence polarization | inhibition, % at 8.92 µM | actives 0.54% (n = 370,000);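 active = inhibition exceeding the mean over every tested compound plus 3 SD, cut at about 30% in these data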;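 also: 0% = plate median of compound wells and 100% = S159A mutant with DMSO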
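system = mouse ABHD4 enzyme, wild type | medium = HEPES pH 7.0, NaCl, Pluronic buffer | also added = FP-Rh probe | incubation = Enzyme–compound pre-incubation 45 min, then probe 60 min, both 25 °C | technique = fluorescence polarization, excitation 525 nm, emission 598 nm, BODIPY TMR filters | controls = S159A mutant high control, sample median low control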
PAFAH2 FP inh: inhibitors of human PAFAH2 | actives 0.99% (n = 340,000) | Q99487 | inhibition, % at 3.39 µM | AID 492956 | recombinant PAFAH2, FP-rhodamine activity probe, fluorescence polarization;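 active = inhibition above the mean over all tested compounds plus 3 SD, cut at about 30% in these data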;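 also: inhibitors block probe labeling of enzyme so polarization drops; 0% = enzyme with DMSO and 100% = wells lacking PAFAH2 protein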
HTRA1 inh: blocks human HTRA1 serine peptidase; Q92743; recombinant HTRA1, FP-rhodamine activity-based probe, fluorescence polarization; inhibition, % at 5.96 µM; actives 0.5% (n = 340,000); in the data active = inhibition above about 36%;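 also: 0% = enzyme with DMSO and 100% = wells lacking enzyme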
pPAFAH FP inh: pPAFAH (human) enzyme inhibition | actives 1.5% (n = 330,000) | recombinant pPAFAH, FP-rhodamine probe fluorescence polarization | Q13093 | inhibition, % at 3.39 µM;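 active = inhibition above the mean inhibition across the screen plus 3 SD, cut at about 25% in these data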;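 also: inhibitors block binding of the rhodamine activity-based probe so polarization drops; 0% = enzyme with DMSO and 100% = wells lacking pPAFAH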
PAFAH1B3 inh: blocks human PAF acetylhydrolase 1B catalytic subunit 3; Q15102; recombinant PAFAH1B3, FP-rhodamine probe, fluorescence polarization; inhibition, % at 3.39 µM; actives 0.28% (n = 340,000);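 active = inhibition above the screen-wide average of all tested compounds plus 3 SD, cut at about 25% in these data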;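 also: 0% = enzyme with DMSO only and 100% = wells lacking PAFAH1B3 protein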
Target sequence (Q15102 whole entry, looked up): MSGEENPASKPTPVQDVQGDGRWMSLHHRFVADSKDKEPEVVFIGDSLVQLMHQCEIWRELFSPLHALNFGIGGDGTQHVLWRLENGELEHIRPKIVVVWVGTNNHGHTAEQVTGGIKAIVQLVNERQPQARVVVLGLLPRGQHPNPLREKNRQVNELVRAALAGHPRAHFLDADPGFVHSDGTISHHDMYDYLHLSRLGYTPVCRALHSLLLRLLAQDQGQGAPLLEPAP
An asterisk follows results filed as active.

`COC(=O)c1ccc(CSc2nc3scc(-c4cccs4)c3c(=O)[nH]2)o1` gave PAFAH1B2 inh 11, ABHD4 inh -15, PAFAH2 FP inh 16, HTRA1 inh -50, pPAFAH FP inh 29* and PAFAH1B3 inh 6.
For COc1ccc(NS(=O)(=O)c2ccc(OC)c(N(C)S(=O)(=O)c3ccc(Cl)cc3)c2)cc1 the results were PAFAH1B2 inh 1, ABHD4 inh -5, PAFAH2 FP inh -2, HTRA1 inh -40, pPAFAH FP inh 28* and PAFAH1B3 inh -5.
For COc1cc(/C=N/NC(=O)c2ccc(Cn3cc([N+](=O)[O-])cn3)o2)cc(Br)c1O the results were PAFAH1B2 inh 3, ABHD4 inh 6, PAFAH2 FP inh 7, HTRA1 inh 5, pPAFAH FP inh 10 and PAFAH1B3 inh 11.
Cc1ccc(C(=O)NCC2(c3ccccc3)CCCC2)cc1 was read as PAFAH1B2 inh 92*, ABHD4 inh -7, PAFAH2 FP inh 4, HTRA1 inh -16, pPAFAH FP inh 15 and PAFAH1B3 inh 5.
`CC1/C(=N/O)CC(c2ccccc2)NC1c1ccccc1` (configuration not stated) gave PAFAH1B2 inh 5, ABHD4 inh -2, PAFAH2 FP inh 3, HTRA1 inh -4, pPAFAH FP inh 6 and PAFAH1B3 inh -5.
For COC1=CC(=O)c2ccccc2C1=O the results were PAFAH1B2 inh 15, PAFAH2 FP inh 10, HTRA1 inh -1, pPAFAH FP inh 0 and PAFAH1B3 inh 43*.
CCC(=O)N(Cc1ccco1)c1nc(-c2ccc(OC)cc2)cs1 was read as PAFAH1B2 inh 0, ABHD4 inh 1, PAFAH2 FP inh 11, HTRA1 inh -2, pPAFAH FP inh -1 and PAFAH1B3 inh -4.
For CSc1nnc(CCCCCNC(=O)OC(C)(C)C)o1 the results were PAFAH1B2 inh 6, ABHD4 inh 0, PAFAH2 FP inh 3, HTRA1 inh 5, pPAFAH FP inh 5 and PAFAH1B3 inh 6.
For O=C(COC(=O)CNC(=O)c1ccc(Br)cc1)NCCC1=CCCCC1 the results were PAFAH1B2 inh 1, ABHD4 inh -5, PAFAH2 FP inh 5, HTRA1 inh -5, pPAFAH FP inh 11 and PAFAH1B3 inh 7.
Cc1ccc(SCCC(=O)OCC(=O)Nc2ccc(S(N)(=O)=O)cc2)cc1 was read as PAFAH1B2 inh 24*, ABHD4 inh -1, PAFAH2 FP inh -7, HTRA1 inh 2, pPAFAH FP inh 12 and PAFAH1B3 inh -3.
COc1ccc(CN2C(=O)COc3ccccc3C2c2nnnn2C2CCCCC2)cc1 (configuration not stated) was read as ABHD4 inh 4.
`C#Cc1cccc(OCC(C)CN2CCC(C(O)(c3ccccc3)c3ccccc3)CC2)c1` (configuration not stated) gave ABHD4 inh 8.
For NC(=S)n1[nH]c(-c2ccc([N+](=O)[O-])cc2)c(N=Nc2ccc(O)cc2)c1=O the results were PAFAH1B2 inh 7, ABHD4 inh 23, PAFAH2 FP inh 11, HTRA1 inh 11, pPAFAH FP inh 32* and PAFAH1B3 inh 11.
`Cc1cc(NCCc2ccc(Cl)cc2)n2ncnc2n1` gave PAFAH1B2 inh 24*, ABHD4 inh -1, PAFAH2 FP inh -3, HTRA1 inh 1, pPAFAH FP inh 4 and PAFAH1B3 inh -3.
c1ccn(-c2ccc(-c3noc(CCc4ccncc4)n3)cc2)c1 was read as ABHD4 inh -5.
For N#CC(=C=[N-])C1=C(C#N)C(c2ccccc2F)C([n+]2ccccc2)C(O)(C2CC2)N1 (configuration not stated) the results were PAFAH1B2 inh -1, ABHD4 inh 16, PAFAH2 FP inh 2, HTRA1 inh -2, pPAFAH FP inh 30* and PAFAH1B3 inh 5.
Screening COC(=O)c1ccc(N/C(=N/S(=O)(=O)c2ccccc2)c2ccccc2)cc1 returned PAFAH1B2 inh 2, ABHD4 inh -6, PAFAH2 FP inh 22, HTRA1 inh 7, pPAFAH FP inh 3 and PAFAH1B3 inh 5.
`Cc1ccc(/C=C2\SC(=S)N(CCCC(=O)Nc3ccccc3C(=O)O)C2=O)cc1` gave PAFAH1B2 inh 19, ABHD4 inh 3, PAFAH2 FP inh 29, HTRA1 inh -3, pPAFAH FP inh 1 and PAFAH1B3 inh 3.
Screening CCC[C@@H](CN1CCC[C@H]1CN1C(N)=NC[C@@H]1Cc1ccccc1)N1C[C@@H]([C@H](C)CC)N(CCc2ccc(Cl)c(Cl)c2)C1=N returned PAFAH1B2 inh 0, PAFAH2 FP inh 1, HTRA1 inh 4, pPAFAH FP inh -4 and PAFAH1B3 inh 17.
O=C(COC(=O)CCNS(=O)(=O)c1ccccc1)NC(=O)Cc1ccccc1 was read as PAFAH1B2 inh 8, ABHD4 inh 2, PAFAH2 FP inh -3, HTRA1 inh 10, pPAFAH FP inh 30* and PAFAH1B3 inh 5.
Screening Cc1cccc(-n2c(-c3ccoc3C)n[nH]c2=S)c1 returned PAFAH1B2 inh -1, ABHD4 inh 7, PAFAH2 FP inh -3, HTRA1 inh 7, pPAFAH FP inh -1 and PAFAH1B3 inh 6.
`CC(=O)c1c(C)[nH]c(C(=O)Nc2ccc(Cl)c(S(=O)(=O)N(C)C)c2)c1C` gave PAFAH1B2 inh 5, ABHD4 inh 1, PAFAH2 FP inh -10, HTRA1 inh -22, pPAFAH FP inh -3 and PAFAH1B3 inh 11.
`O=C(COC(=O)CNC(=O)C1CCCCC1)Nc1ccc(F)c([N+](=O)[O-])c1` gave PAFAH1B2 inh 4, ABHD4 inh 1, PAFAH2 FP inh 3, HTRA1 inh -2, pPAFAH FP inh 3 and PAFAH1B3 inh 1.
For COc1ccc(-c2c(Cc3ccccc3)nc(NC(=O)c3ccccc3)n2Cc2ccccc2)cc1 the results were ABHD4 inh -2.
N#CC(=C(c1ccccc1)c1ccccc1)c1ccccc1 was read as PAFAH1B2 inh 24*, ABHD4 inh 4, PAFAH2 FP inh 0, HTRA1 inh 1 and PAFAH1B3 inh 5.
For CCOc1cccc(NC(=O)CSc2sc3c(O)cc(=O)[nH]c3c2C#N)c1 the results were PAFAH1B2 inh 1, ABHD4 inh -4, PAFAH2 FP inh -1, HTRA1 inh -46, pPAFAH FP inh 16 and PAFAH1B3 inh 9.
`Cc1ccccc1NS(=O)(=O)c1ccc(NC(=O)c2ccco2)cc1` gave PAFAH1B2 inh 5, ABHD4 inh 0, PAFAH2 FP inh -31, HTRA1 inh -15, pPAFAH FP inh 29* and PAFAH1B3 inh 12.
Screening Nc1c(C(=O)NCc2ccco2)sc2nc3c(cc12)C(=O)CCC3 returned PAFAH1B2 inh 2, ABHD4 inh 22, PAFAH2 FP inh 1, HTRA1 inh 16, pPAFAH FP inh 28* and PAFAH1B3 inh -7.

Assay outcomes: PubChem, The Scripps Research Institute Molecular Screening Center
